CHOP inhibitor: CHOP inhibition in unfolded protein response | AID 2732 | inhibition, % at 10 µM | CHO-K1 CHOP-promoter luciferase, tunicamycin-induced, 15-18 h | 220,000 compounds, 3.8% hits;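 active = compounds that reduced the stress-induced luciferase reporter signal by more than about 70% of percent inhibition, limit read from the data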;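 also: 0% = tunicamycin plus vehicle and 100% = wells without tunicamycin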
MPTP block: permeability transition pore inhibition. inhibition, % at 10 µM. isolated mouse mitochondria, Ca2+ swelling absorbance, 30 min. 360,000 compounds, 1.4% hits. AID 602449;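 active = inhibition of 50% or more, scaled per plate between neutral and stimulator controls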;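 also: 0% = DMSO wells given calcium and 100% = 1 mM EGTA wells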
Tb MetRS inh: blocks T. brucei methionyl-tRNA synthetase activity. purified T. brucei MetRS, ATP depletion, Kinase-Glo luminescence. AID 624268. 360,000 compounds, 0.4% hits. inhibition, % at 11.9 µM;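 active = inhibition above a per-plate cutoff of the control wells' mean inhibition plus 3 SD, cut at about 5.5% in these data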;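 also: 0% = DMSO wells median and 100% = median of wells with control inhibitor compound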
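assay system = parasite MetRS enzyme | timing = 15 min preincubation, 2 h reaction, all 25 °C | evaluation = percent inhibition relative to median high and low control wells | medium = HEPES buffer containing pyrophosphatase, BSA, spermine, DTT | compound = single dose, 11.9 µM final nominal, 0.9% final DMSO | detection = Kinase-Glo luminescence, ATP depletion format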
NR3A LBD binder: modulates the human NR3A ligand-binding domain; Tm shift relative to glycine control, % at 25 µM; NR3A LBD differential scanning fluorimetry, Tm shift; 0% = protein alone, 100% = glycine-bound protein; 340,000 compounds, 2.5% hits;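 active = melting temperature shift of at least 10% of the positive control shift, at one fixed dose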
WT yeast gro inh: growth inhibition of WT yeast, mitochondrial fusion screen; inhibition, % at 10 µM; mitochondrial fusion phenotypic screen, WT strain; 190,000 compounds, 2.1% hits; in the data active = inhibition above about 58%; tested in S. cerevisiae
EBV gp42 block: inhibitors of Epstein-Barr virus glycoprotein 42. Q1HVG2. Fluorescence polarization binding assay, mP read-out. inhibition, % (tested at 21.74 µM). 220,000 compounds, 0.42% hits. AID 1085; in the data active = inhibition above about 50%
Target sequence (Q1HVG2 whole entry, looked up): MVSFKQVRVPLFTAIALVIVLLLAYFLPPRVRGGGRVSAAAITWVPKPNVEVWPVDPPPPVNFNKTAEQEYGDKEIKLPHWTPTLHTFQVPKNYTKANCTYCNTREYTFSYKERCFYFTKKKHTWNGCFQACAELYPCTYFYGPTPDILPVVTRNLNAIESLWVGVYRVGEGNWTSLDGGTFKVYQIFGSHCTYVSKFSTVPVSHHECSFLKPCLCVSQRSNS
TbMetRS confirm: Trypanosoma brucei MetRS inhibition confirmed | inhibition, % at 11.9 µM | 1,400 compounds, 93% hits | T. brucei MetRS enzyme, luminescence (ATP depletion) | shares compounds with Tb MetRS inh; in the data active = inhibition above about 7%
Jurkat cytotox: counter-screen for T. brucei MetRS inhibitors: Jurkat cell cytotoxicity; Jurkat cells viability, ATP luminescence; shares compounds with Tb MetRS inh; inhibition, % at 8.3 µM; 1,400 compounds, 12% hits; in the data active = inhibition above about 15%;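 also: 0% = vehicle and 100% = reference inhibitor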
TbMetRS FP orth: T. brucei MetRS inhibition, orthogonal assay. shares compounds with Tb MetRS inh. purified T. brucei MetRS, fluorescence polarization. inhibition, % at 11.9 µM. 1,400 compounds, 44% hits. AID 651607; in the data active = inhibition above about 17%;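 also: 0% = vehicle wells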
* = called active by the depositor; . = no result given. Only some compounds are listed: those with a hit (about 6.4% of all), similar ones and a draw of the others.

SMILES | CHOP inhibitor | MPTP block | Tb MetRS inh | NR3A LBD binder | WT yeast gro inh | EBV gp42 block | TbMetRS confirm | Jurkat cytotox | TbMetRS FP orth
CCOC(=O)c1nnn(-c2nc(OC)nc(N3CCCCC3)n2)c1-c1ccccc1 | 67 | . | . | . | -6 | -12 | . | . | .
O=C(COC(=O)c1cc(Cl)nc2ccccc12)c1ccc(Cl)cc1 | -2 | 11 | 0 | -10 | 13 | -17 | . | . | .
O=C(CSc1nnc2c(n1)[nH]c1ccc(F)cc12)NCc1ccc(F)cc1 | . | -1 | 17* | 10* | . | . | 71* | 5 | 49*
O=C(C(=O)N1CCN(c2ccccc2Cl)CC1)c1c[nH]c2ccccc12 | . | 0 | 13* | -2 | . | . | 24* | 18* | 8
CN(C)C(CNc1ncnc2sccc12)c1ccccc1 (stereo not drawn) | 17 | -2 | 8.0* | -1 | -4 | -10 | 1 | -4 | -1
COc1ccc(CNC(=O)CSc2nnc3c(n2)[nH]c2ccc(OC)cc23)cc1 | . | 0 | 7.6* | 1 | . | . | 35* | -1 | 22*
Cc1cccc(CSc2nnc(-c3ccco3)o2)c1 | 13 | -2 | 0 | 0 | 33 | -13 | . | . | .
C=CCn1c(=NC(=O)C2COc3ccccc3O2)sc2cc(S(N)(=O)=O)ccc21 (stereo not drawn) | 24 | -4 | -1 | -4 | -17 | -8 | . | . | .
CC1(C)COC(Cn2c3ccccc3c3ccccc32)O1 (stereo not drawn) | -8 | 0 | -1 | 5 | . | -4 | . | . | .
COc1ccc2c(c1OC)C(=O)OC2C1c2c(cc3c(c2OC)OCO3)CCN1C (stereo not drawn) | 9 | 1 | -1 | -2 | -5 | -8 | . | . | .
Cc1ccccc1OCCCC(=O)Nc1ccc(Br)cc1 | 96* | 5 | 6.4* | 9 | 1 | 9 | 8.2* | 20* | 10
C[C@H](O)[C@@H]1CN2CCc3c([nH]c4ccccc34)[C@@H]2C[C@@H]1N(C)Cc1cc(Cl)cc(Cl)c1 | . | 3 | 34* | . | . | . | 71* | 0 | 37*
O=C(NNC(=O)c1ccc2nonc2c1)Nc1ccc(Cl)cc1 | 14 | 10 | 10* | -5 | . | -7 | 20* | 5 | 8
c1ccc(CNc2nc(NCCc3ccncc3)c3sccc3n2)cc1 | . | 4 | 12* | . | . | . | 33* | 9 | 19*
CCOCCn1c(CN(Cc2ccccc2)Cc2ccccc2)nc2c1c(=O)[nH]c(=O)n2C | -12 | -2 | -1 | 1 | 9 | -7 | . | . | .
CCC[C@H]1CN(Cc2cccnc2)C(=O)[C@@H]1CC(=O)Nc1ccc(Br)cc1 | . | -1 | 72* | . | . | . | 87* | -4 | 61*
CCN1CCN(CCCOc2ccc(Cl)cc2Br)CC1 | 4 | 0 | 7.7* | -1 | 20 | -3 | 13* | 8 | 6
COc1ccc(Br)cc1CSC(=N)N | 6 | 2 | 11* | 0 | -4 | 0 | 2 | 9 | 2
CCOc1ccc(NS(=O)(=O)c2ccc(C(=O)NCc3ccccn3)cc2)cc1 | . | 0 | 0 | 5 | . | . | . | . | .
O=C(Cn1cc(C(=O)c2cccs2)c2ccccc21)NCc1ccc2c(c1)OCO2 | 37 | 0 | 21* | -4 | 12 | -15 | 35* | 5 | 16
NC(=S)N/N=C/c1coc2c(ccc3ccccc32)c1=O | -4 | 0 | 1 | 10 | -3 | 33 | . | . | .
CC(=O)N1CSCC1C(=O)N1CCN(c2ccc(N3CCOCC3)nn2)CC1 (stereo not drawn) | -7 | -1 | -1 | 1 | 4 | -21 | . | . | .
CCOC(=O)Cn1c(=N)n(CCOc2ccc(Br)cc2)c2ccccc21 | 5 | 3 | 4 | 1 | . | -2 | . | . | .
CC(=O)Nc1cc2oc3ccccc3c2cc1[N+](=O)[O-] | . | -1 | 0 | 0 | . | . | . | . | .
Cc1ccc2[nH]cc(S(=O)(=O)c3ccc(F)cc3)c(=O)c2c1 | . | 0 | 29* | . | . | . | 41* | 0 | 16
SMILES | CHOP inhibitor | MPTP block | Tb MetRS inh | NR3A LBD binder | WT yeast gro inh | EBV gp42 block | TbMetRS confirm | Jurkat cytotox | TbMetRS FP orth
Cc1cccc(CSc2ccc3nnc(-c4cccnc4)n3n2)c1 | 15 | -1 | 0 | -2 | 15 | -6 | . | . | .
CC(C)(C)C1c2[nH]c3ccccc3c2CCN1Cc1cccc(OCCO)c1 (stereo not drawn) | 3 | -1 | 9.1* | -3 | 9 | 20 | 7.1* | 3 | 6
O=C(NC1CCCC1)C1c2ccccc2OCC(=O)N1Cc1ccccn1 (stereo not drawn) | . | 1 | 0 | . | . | . | . | . | .
COc1ccc(-c2nc(CS(=O)(=O)CC(=O)Nc3ccc(Cl)cc3)c(C)o2)cc1 | 97* | 1 | 12* | -2 | 4 | -5 | 34* | 46* | 26*
Cc1ccc(N=C2NC(=O)c3cc([N+](=O)[O-])ccc32)cc1 | 19 | 0 | 0 | -1 | 12 | 28 | . | . | .
Cc1cc(=O)oc2cc(OCCCC[n+]3ccccc3)ccc12 | 7 | 1 | 0 | -4 | . | -9 | . | . | .
O=C(CCc1c[nH]c2ccccc12)N[C@@H](Cc1c[nH]c2ccc(O)cc12)C(=O)O | . | 0 | 0 | 0 | . | . | . | . | .
Clc1ccc(OCCCn2ccnc2)c(Br)c1 | 3 | 0 | 13* | -2 | 48 | -14 | 22* | 5 | 13
O=C(Cn1c(/C=C/c2ccccc2)nc2ccccc21)Nc1ccc(F)cc1 | 31 | 42 | 32* | 14* | 68* | -8 | 55* | 8 | 39*
Cc1cc(SCC(=O)N/N=C/c2ccc(O)c(O)c2)c(C)cc1Br | -2 | 7 | 41* | -6 | 27 | 0 | 82* | 15* | 56*
O=C(NC1CCCCC1)N1CCC(c2nc3ccc(Cl)cc3[nH]2)CC1 | 79* | 0 | 7.8* | -1 | -13 | 15 | 12* | 12 | 6
O=C(CN1CCN(c2ccccn2)CC1)Nc1ccc([N+](=O)[O-])cc1C(=O)Nc1ccccc1F | . | 0 | 0 | -1 | . | . | . | . | .
Cc1cc(NC(=O)CN(C)CC(=O)Nc2ccc(F)c(F)c2F)no1 | . | 0 | 0 | -2 | . | . | . | . | .
COc1cc(/C=N/n2nnnc2N)cc(OC)c1OC | -5 | 1 | 0 | 2 | . | -3 | . | . | .
Cc1ccc(NC(=O)CN(C)C(=O)COC(=O)c2ccc(Cl)cc2O)cc1 | . | -1 | 6.8* | -1 | . | . | 64* | 2 | 39*
O=C(CSc1nnc(Nc2ccccc2)s1)Nc1ccc(S(=O)(=O)N2CCOCC2)cc1 | 23 | -5 | 13* | 18* | -13 | -24 | 29* | 12 | 19*
c1cncc(CN=C2Nc3ccccc3CS2)c1 | 42 | -2 | 8.6* | 0 | 1 | -15 | 17* | -4 | 9
Fc1cccc(CSc2nc3ncc(Cl)cc3[nH]2)c1 | 2 | 16 | 6.4* | 2 | . | -9 | 7.3* | 5 | 0

Screens from PubChem BioAssay.
